According to ChEMBL document CHEMBL1667836, “Synthesis of egonol derivatives and their antimicrobial activities” (2011):
In brackets after ≈: the same amount, converted by molar mass. Activity calls are given as the source filed them. The calls are words filed in the database; no cut-off is given here.

Legend:
Type in all cases: functional
Staphylococcus aureus = assay: Antimicrobial activity against Staphylococcus aureus ATCC 29213 by MHB method
Summary of the method: (§1)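 Broth-based MIC assay in Mueller Hinton broth. Test compounds were supplied from stock solutions in DMSO. The read-out was the minimum inhibitory concentration determined for each compound against each strain.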

Escherichia coli = assay: Antimicrobial activity against Escherichia coli ATCC 8739 by MHB method; summary of the method: as §1
Bacillus subtilis = assay: Antimicrobial activity against Bacillus subtilis ATCC 6633 by MHB method; summary of the method: as §1
Candida albicans = assay: Antimicrobial activity against Candida albicans ATCC 10231 by MHB method; summary of the method: as §1

SMILES | MIC (Staphylococcus aureus) | MIC (Escherichia coli) | MIC (Bacillus subtilis) | MIC (Candida albicans)
CCN(CC)CCCc1cc(OC)c2oc(-c3ccc4c(c3)OCO4)cc2c1 | inactive | inactive | inactive | 200 µg/mL (≈ 524 µM)
COc1cc(CCCOC(=O)CN2CCOCC2)cc2cc(-c3ccc4c(c3)OCO4)oc12 | inactive | 800 µg/mL (≈ 1760 µM) | inactive | inactive
COc1cc(CCCO)cc2cc(-c3ccc4c(c3)OCO4)oc12 [EGONOL] | 800 µg/mL (≈ 2450 µM) | 800 µg/mL (≈ 2450 µM) | 800 µg/mL (≈ 2450 µM) | 25 µg/mL (≈ 76.6 µM)
COc1cc(CC/C=C(\C=O)Cc2cc(OC)c3oc(-c4ccc5c(c4)OCO5)cc3c2)cc2cc(-c3ccc4c(c3)OCO4)oc12 | 25 µg/mL (≈ 39.6 µM) | inactive | inactive | 25 µg/mL (≈ 39.6 µM)
COc1c([N+](=O)[O-])c(CCCO)cc2c([N+](=O)[O-])c(-c3ccc4c(c3)OCO4)oc12 | 800 µg/mL (≈ 1920 µM) | 400 µg/mL (≈ 961 µM) | 400 µg/mL (≈ 961 µM) | 400 µg/mL (≈ 961 µM)
COc1cc(CC/C=N/NC(N)=O)cc2cc(-c3ccc4c(c3)OCO4)oc12 | inactive | inactive | 400 µg/mL (≈ 1050 µM) | 25 µg/mL (≈ 65.6 µM)
COc1cc(CC/C=N/O)cc2cc(-c3ccc4c(c3)OCO4)oc12 | inactive | inactive | inactive | 800 µg/mL (≈ 2360 µM)
COc1ccc(-c2cc3cc(CCCOC(=O)CCl)cc(OC)c3o2)cc1OC | 400 µg/mL (≈ 955 µM) | inactive | 400 µg/mL (≈ 955 µM) | 200 µg/mL (≈ 477 µM)
COc1cc(CC/C=N/OC(=O)c2ccccc2)cc2cc(-c3ccc4c(c3)OCO4)oc12 | inactive | inactive | 400 µg/mL (≈ 902 µM) | 100 µg/mL (≈ 226 µM)
COc1cc(CCCOC(=O)CCl)cc2cc(-c3ccc4c(c3)OCO4)oc12 | inactive | inactive | inactive | 100 µg/mL (≈ 248 µM)
COc1cc(CC/C=C/C(C)=O)cc2cc(-c3ccc4c(c3)OCO4)oc12 | inactive | inactive | inactive | 200 µg/mL (≈ 549 µM)
COc1cc(CCCCl)cc2c([N+](=O)[O-])c(-c3ccc4c(c3)OCO4)oc12 | inactive | 800 µg/mL (≈ 2050 µM) | inactive | 25 µg/mL (≈ 64.1 µM)
COc1cc(CCCOC(C)=O)cc2cc(-c3ccc4c(c3)OCO4)oc12 [EGONOL ACETATE] | inactive | inactive | inactive | 200 µg/mL
COc1cc(CCC(=O)O)cc2cc(-c3ccc4c(c3)OCO4)oc12 [EGONOIC ACID] | 200 µg/mL (≈ 588 µM) | inactive | 800 µg/mL (≈ 2350 µM) | 50 µg/mL (≈ 147 µM)
COc1cc(CC/C=N/OC(=O)CCl)cc2cc(-c3ccc4c(c3)OCO4)oc12 | inactive | 800 µg/mL (≈ 1920 µM) | inactive | 25 µg/mL (≈ 60.1 µM)
COc1cc(CCCN2CCOCC2)cc2cc(-c3ccc4c(c3)OCO4)oc12 | 200 µg/mL (≈ 506 µM) | inactive | inactive | 25 µg/mL (≈ 63.2 µM)
COc1cc(CC/C=N/NC(N)=S)cc2cc(-c3ccc4c(c3)OCO4)oc12 | inactive | inactive | 400 µg/mL (≈ 1010 µM) | 200 µg/mL (≈ 503 µM)
COc1cc(CCCOS(=O)(=O)O)cc2cc(-c3ccc4c(c3)OCO4)oc12 | 400 µg/mL (≈ 984 µM) | 400 µg/mL (≈ 984 µM) | 400 µg/mL (≈ 984 µM) | 50 µg/mL (≈ 123 µM)
COc1cc(CCCO)cc2c(N)c(-c3ccc4c(c3)OCO4)oc12 | inactive | inactive | inactive | 800 µg/mL (≈ 2340 µM)
